MEKK2mut PB1 HTS = signal of MEK5 binding to mutant human MEKK2 PB1 domain. percent response, % at 10 µM. 0.35% of 290,000 active. bead flow cytometry, Alexa488-MEK5 binding to MEKK2 mutant; in the data active means percent response above about 24%, passing the limit was not always enough
MEKK3 PB1 HTS = modulators (inhibitors or enhancers) of MEK5 binding to human MEKK3 PB1 domain; AID 1529; Q99759; binding response (% of control), % at 10 µM; 1.4% of 290,000 active; bead-based flow cytometry, Alexa488-MEK5 binding to MEKK3; actives lie on both sides; 0 = blocked by unlabeled MEK5, 100 = vehicle;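 active means binding response more than 3 SD above or below the average of its plate-row segment, actives on both sides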;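 further: Alexa488 bead fluorescence after subtracting the streptavidin-only scavenger bead signal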
ABCB1 block = blocks JC-1 efflux by human ABCB1 transporter. CCRF-Adr cells, flow cytometry. P08183. inhibition, % at 6.6 µM. 0.067% of 190,000 active; in the data active means inhibition above about 40%;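 further: 0% = vehicle and 100% = reference inhibitor; higher value means more JC-1 retained so stronger ABCB1 efflux block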
WT yeast gro inh = growth inhibition of WT yeast, mitochondrial fusion screen. mitochondrial fusion phenotypic screen, WT strain. AID 1362. 2.1% of 190,000 active. inhibition, % at 10 µM; in the data active means inhibition above about 58%; tested in S. cerevisiae
ABCG2 block = blocks JC-1 efflux by human ABCG2 transporter; 0.1% of 190,000 active; IgMXP3 cells, flow cytometry; Q9UNQ0; inhibition, % at 6.6 µM;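 active means inhibition above 80%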;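 further: 0% = DMSO and 100% = nicardipine control wells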
Target sequence (Q9UNQ0 whole entry, looked up): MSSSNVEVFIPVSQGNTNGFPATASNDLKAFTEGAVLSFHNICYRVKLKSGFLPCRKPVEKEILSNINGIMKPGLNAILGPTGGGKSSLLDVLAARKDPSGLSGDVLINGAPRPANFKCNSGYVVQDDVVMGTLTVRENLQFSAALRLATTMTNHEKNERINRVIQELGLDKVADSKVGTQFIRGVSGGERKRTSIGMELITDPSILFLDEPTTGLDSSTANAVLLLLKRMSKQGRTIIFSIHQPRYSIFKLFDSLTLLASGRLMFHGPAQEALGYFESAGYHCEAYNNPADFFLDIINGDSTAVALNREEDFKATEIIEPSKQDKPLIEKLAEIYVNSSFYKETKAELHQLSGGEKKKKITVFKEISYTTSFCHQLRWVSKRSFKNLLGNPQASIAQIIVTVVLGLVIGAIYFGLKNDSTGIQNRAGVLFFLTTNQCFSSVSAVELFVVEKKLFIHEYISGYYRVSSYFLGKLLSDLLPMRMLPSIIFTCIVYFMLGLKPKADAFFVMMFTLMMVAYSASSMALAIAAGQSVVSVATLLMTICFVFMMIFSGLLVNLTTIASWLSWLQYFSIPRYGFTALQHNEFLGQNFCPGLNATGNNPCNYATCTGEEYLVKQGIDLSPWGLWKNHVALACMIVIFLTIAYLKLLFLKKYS
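Incubation: cells with compound and JC-1, 10 min at 25 °C, rotating, no wash / Test system: IgMXP3 (ABCG2) plus far-red-tagged CCRF-Adr (ABCB1) cells / Compound dosing: one concentration, 6.6 µM final / Also added: JC-1 fluorescent substrate / Evaluation: efflux inhibition in percent versus controls / Detection: flow cytometry, 530 nm JC-1 signal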
MEKK2 WT-MEK5 = raises or lowers MEK5 binding to wildtype human MEKK2 PB1 domain | bead flow cytometry, Alexa488-MEK5 binding to MEKK2 WT; actives lie on both sides | binding response (% of control), % at 10 µM | 1.1% of 290,000 active | AID 1531; in the data active means binding response below about 67% or above about 130%
An asterisk follows results filed as active; · = no result given; [ ] = another dose, or the depositor's remark. Compounds with a hit are over-represented: about 3.5% of the library has one in this group of screens.

SMILES	MEKK2mut PB1 HTS	MEKK3 PB1 HTS	ABCB1 block	WT yeast gro inh	ABCG2 block	MEKK2 WT-MEK5
CC1CCCCN1C(=O)CSc1nnc(-c2cccnc2)o1 (configuration not stated)	-1	98	·	·	·	97
O=C(Cc1ccc(Cl)cc1)NC(=S)Nc1ccccc1N1CCOCC1	11	107	1	62*	4	108
CC(=O)OCCCNc1cc(Sc2ccc(C)cc2)c2nonc2c1[N+](=O)[O-]	1	130*	0	0	1	105
O=C(CCCCCn1c(=S)[nH]c2cc3c(cc2c1=O)OCO3)N1CCN(C(=O)c2ccco2)CC1	0	100	1	69*	7	98
COc1ccc(CNC(=O)C(c2ccc(C)cc2)N(Cc2cccs2)C(=O)c2ccc3c(c2)OCCO3)cc1 (configuration not stated)	-2	101	4	55	2	93
C#CCOCCOCCOCCNc1nc(N2CCOCC2)nc(N2CCN(C(=O)[C@H](Cc3cc4ccccc4[nH]3)n3cc([C@@H](N)C(C)CC)nn3)CC2)n1 (some centres not stated)	11	101	-1	-8	-1	126
CC(=O)Nc1ccc(Nc2c3c4c(cccc4n(C)c2=O)C(=O)c2ccccc2-3)cc1	-5	83	10	-6	10	90
Fc1ccc(/C=N/N2CCN(Cc3ccccc3)CC2)cc1	-4	101	·	·	·	102
COc1ccc(C)c2sc(N(CCN(C)C)C(=O)/C=C/c3cccs3)nc12	13	103	·	·	·	145*
NC(=O)c1ccc(N2CCCCC2)c(N2C(=O)C3CC=CCC3C2=O)c1 (configuration not stated)	-2	98	0	84*	0	99
CCOC(=O)/C(C)=C1\NC(C)(C)Cc2ccccc21	-3	96	0	-4	0	96
Oc1ccc2ccccc2c1C=Nc1cc(C(F)(F)F)ccc1N1CCCC1	17	95	-1	-6	-3	6.0*
C[C@]12CCC(=O)CC1CCC1C2CC[C@@]2(C)C1CC[C@@]21CCO1 (some centres not stated)	11	107	·	·	·	101
CCOc1ccc(C2NCCc3cc(OC)c(OC)cc32)cc1OC (configuration not stated)	1	103	·	·	·	104
Cn1ccnc1SCC(=O)c1ccc(Br)cc1	5	100	1	67*	13	96
COc1ccc(N/C=C/C(=O)c2ccc(Oc3ncccn3)cc2)cc1	-9	89	1	70*	15	94
Fc1ccccc1Cn1nnc2c(-n3ccnc3)ncnc21	1	101	1	-3	4	107
O=C1NC(=O)C2(COC3(CCCC3)OC2)S1	-10	81	0	6	0	85
Cc1ccc(SC[C@H](CC(C)C)N2CCN(CCc3ccccc3)CCC2=O)cc1	8	108	·	·	·	103
Cc1ccccc1Nc1scc(-c2ccc(Cl)cc2)[n+]1-c1ccccc1C	-10	99	-2	59*	0	90
Cc1cc(C)c(NC(=S)N(CCc2ccncc2)C(C)C)c(C)c1	-8	102	0	3	1	94
Cc1ccccc1NC(=S)N(Cc1cccs1)C1CCCCC1	-3	99	1	67*	1	97
CCCCNC(=S)N1CCN(C(c2ccccc2)c2ccccc2)CC1	-2	102	0	66*	-1	105
NC(N)=NS(=O)(=O)c1ccc(NC(=S)NC(=O)c2ccc(Br)cc2)cc1	0	97	0	-6	1	96
O=[N+]([O-])c1ccc(N2CCN(C(=S)c3cccc([N+](=O)[O-])c3)CC2)cc1	25	125	·	·	·	114
SMILES	MEKK2mut PB1 HTS	MEKK3 PB1 HTS	ABCB1 block	WT yeast gro inh	ABCG2 block	MEKK2 WT-MEK5
CCOc1ccc(N=Nc2c(=O)[nH]n3c(=O)c4c([nH]c23)CCCC4)cc1	1	103	0	-3	0	101
COc1ccc(OC)c(NC(=O)C(=S)NC2CCCCC2)c1	-4	100	0	74*	0	95
CC(C)CNC1=C(C(=S)Nc2ccccc2)C(=O)CC(C)(C)C1	1	120	5	51	36	104
Cn1cc([C@@H]2C[C@H]3CN(Cc4cccc(Cl)c4)C(=O)[C@]34CCCN24)c2ccccc21	23	77	5	11	7	·
Cc1cc(C)n(-c2nc(NCCC(C)C)c3c4c(sc3n2)COC(C)(C)C4)n1	·	·	6	80*	14	·
CCOC(=O)c1cnc2ccc(OCC)cc2c1NCc1ccccc1	-1	85	2	86*	3	95
CCOC(=O)C1=NN(c2ccccc2)C2(S1)SC(C(C)=O)=C(C)N2c1ccccc1 (configuration not stated)	-3	96	4	72*	15	91
COc1ccc2c(c1)N(C(=O)CSc1n[nH]c(C)n1)C(C)(C)C=C2C	3	103	0	-3	-6	104
CC1(C)Cc2nc(N3CCOCC3)c(C#N)cc2CO1	2	112	0	-2	0	106
Cc1ccc(S(=O)(=O)NCCS(=O)(=O)N2CCN(c3ccccc3)CC2)cc1	-4	92	·	·	·	92
Fc1ccc(C2c3cccn3CCN2C(=S)Nc2cccc(F)c2)cc1 (configuration not stated)	0	109	0	80*	0	101
COc1cccc(-n2cc(C(=O)NC(C)C)c3ccccc3c2=O)c1	-1	104	·	·	·	104
S=C(Nc1ccc(Cl)cc1)Nc1cccc2cnccc12	-1	92	1	62*	15	90
Cc1ccc(-c2nc(N)sc2-c2ccccc2)cc1C	-1	103	0	73*	3	113
Cc1nnc(N2CCC(C(=O)N3CCCCC3)CC2)c2nn(-c3ccc(Cl)cc3)c(C)c12	-3	99	·	·	·	103
COc1ccccc1NC(=O)c1c(Nc2ccccc2C)sc(C(=O)Nc2cccc(Cl)c2)c1N	-8	78	0	2	-6	-3.0*
COC(=O)c1cc(C(=O)c2ccc(Cl)cc2)n2c(=O)/c(=C\N(C)C)sc12	0	103	1	2	2	96
Oc1ccc(/C=C/c2ccc3ccccc3n2)cc1	-6	100	1	30	10	97
Cc1cccc(-c2n[nH]c(=S)n2Cc2ccccc2)c1	1	110	-2	72*	-13	103
COc1ccc(Nc2nc(-c3ccccc3)c3ccccc3n2)cc1	22	109	0	64*	3	132
CCNc1nc(NC(C)(C)C)nc(N2CCCC2)n1	-1	106	1	60*	3	108
Cc1cc(C(=O)N2CCc3c([nH]c4ccccc34)C2c2cccc(Cl)c2)nn1C (configuration not stated)	-9	99	1	61*	4	87
COc1ccc(N(CC(=O)N/N=C/c2ccc(N(C)C)cc2)S(=O)(=O)c2ccccc2)cc1	4	108	·	·	·	104
CCN(CC(=O)N1CCOCC1)S(=O)(=O)c1ccc(F)cc1	-6	100	·	·	·	95
CC(C)C/C=C1\CCc2c([nH]c3ccccc23)C1=O	-3	102	0	-4	16	96
